Activity, inhibition and ILS data for seven compounds are collected here from ChEMBL document CHEMBL3352704, “Microwave-assisted synthesis of 3,5-disubstituted isoxazoles and evaluation of their anti-ageing activity” (2014).

Calls of active or inactive are those of the source. The calls are words filed in the database; no cut-off is given here.

In test [1] the test system is Caenorhabditis elegans. As to the kind of experiment: Antiaging activity in Caenorhabditis elegans Bristol isolate N2 assessed as lifespan. Type of test: functional, organism-based. The essentials:
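C. elegans N2 hermaphrodites, egg-lay synchronized, moved at L4 (80-120 per condition) onto UV-killed OP50/NGM plates carrying compound in DMSO diluted in M9, or DMSO alone; 20 °C, new plates every 2 days, exposure lifelong. Day 1 adult = t0. Scored daily for touch-provoked movement and pharyngeal pumping until death. Kaplan–Meier curves, log-rank test; repeated at least twice.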

The test system of test [2] is HLF1. In words: Inhibition of H2O2-induced oxidative stress in human HLF1 cells assessed as cell viability at 5 uM pretreated for 24 hrs followed by addition of 300 uM H2O2 for 2.5 hrs. Type of test: functional, cell-based. The essentials:
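HFL-1 embryonic lung fibroblasts in DMEM/10% FBS, fed about 16 h before assay; 10⁴ cells seeded, 24 h later given compound in DMSO or DMSO alone for 24 h. Then 300 μM H2O2 for 2.5 h with compound still present, PBS wash, 5-day recovery in complete medium. Cells counted in triplicate with a Coulter counter; at least two experiments.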

Test [3] has as its system Caenorhabditis elegans. As to the kind of experiment: Antiaging activity in Caenorhabditis elegans Bristol isolate N2 assessed as lifespan at 10 uM. Type of test: functional, organism-based.
Test [4] deals with HLF1. In words: Inhibition of H2O2-induced oxidative stress in human HLF1 cells assessed as increase in cell viability at 2 to 5 uM pretreated for 24 hrs followed by addition of 300 uM H2O2 for 2.5 hrs. In kind it is functional, cell-based.
Test [5] relates to Caenorhabditis elegans. As to the kind of experiment: Antiaging activity in Caenorhabditis elegans Bristol isolate N2 assessed as increase in lifespan at 1 uM (reference value: 15 +/- 0.85%). In kind it is functional.
The subject of test [6] is Caenorhabditis elegans. In words: Antiaging activity in Caenorhabditis elegans Bristol isolate N2 assessed as increase in lifespan at 10 uM (reference value: 15 +/- 0.85%). In kind it is functional.
Test [7] deals with Caenorhabditis elegans. In words: Antiaging activity in Caenorhabditis elegans Bristol isolate N2 assessed as increase in lifespan at 20 uM (reference value: 15 +/- 0.85%). In kind it is functional.

Consider `Cc1c(C)c2c(c(C)c1O)C=CC(C)(COCc1cc(-c3ccc(F)cc3)no1)O2` (stereo unspecified), for which, in the test on Caenorhabditis elegans [1], the outcome was inactive. For the same compound, in the test on HLF1 [2], the inhibition result is “inactive”.
On to `Oc1ccc(-c2cc(-c3ccccc3)on2)cc1`, for which the outcome in the test with Caenorhabditis elegans [1] was inactive. The inhibition result in the test with HLF1 [2] is “inactive”.
For the compound `O=c1c(O)c(-c2ccc(O)c(O)c2)oc2cc(O)cc(O)c12`, in the test on Caenorhabditis elegans [3], the outcome was inactive. The result in the test on HLF1 [4] was Active.
Take `CCCc1cc(-c2ccc(O)cc2)no1`: the result with Caenorhabditis elegans [1] was inactive. The inhibition result with HLF1 [2] was “inactive”.
As a reminder, the ILS is how much longer treated animals lived than controls. For `Cc1c(C)c2c(c(C)c1O)C=CC(C)(COCc1cc(-c3ccc(O)cc3)no1)O2` (stereo unspecified), the outcome in the test on HLF1 [4] was Active. Further, the ILS at 1 µM in the test with Caenorhabditis elegans [5] came out at 18%. Also, the ILS at 10 µM in the test with Caenorhabditis elegans [6] is 18%. Moreover, in the test with Caenorhabditis elegans [7], the ILS at 20 µM was 20%.
Turning to `COc1c(C)c(C)c2c(c1C)CCC(C)(COCc1cc(-c3ccc(O)cc3)no1)O2` (stereo unspecified), the result in the test with Caenorhabditis elegans [1] was inactive. Moreover, the inhibition entry in the test with HLF1 [2] was “inactive”.
For `OCc1cc(-c2ccc(O)cc2)no1`, the result in the test on Caenorhabditis elegans [1] was inactive. For the same compound, in the test on HLF1 [2], the inhibition result is “inactive”.
